# Experimental data taken from PMC2947205 (Science (New York, N.Y.), 2009).
# Like-named read-outs stand apart in the source and are kept apart here.
# Legend:
# [1] = test system: WT mice; experiment: Open-field assay, WT mice; assay type: in vivo, mouse
# [2] = test system: sigma-1 receptor KO mice; experiment: Open-field assay, sigma-1 receptor KO mice; assay type: in vivo, mouse; details: 3 mg/kg, ip, n = 6
# [3] = target: T1, sigma-1 receptor (Rattus norvegicus, UniProt Q9R0C9); experiment: Protection of [125I]-IACoc photolabeling in rat liver membranes; assay type: binding; details: for protection of [125I]-IACoc photolabeling of the 26-kD sigma-1 receptor: 1 nM [125I]-IACoc; for protection against sigma-1 receptor [125I]-IACoc photolabeling (in words): even at these high concentrations (50 and 100 μM)
# [4] = test system: human cardiac Na+ channel hNav1.5; experiment: Patch-clamp INa in HEK293 cells stably expressing hNav1.5; assay type: cell-based; details: 100 μM, steps from −80 to −10 mV, n = 3
# Summary of the method: (§1)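 Whole-cell INa was recorded in hNav1.5-expressing cells (HEK293; COS-7 transiently transfected). Currents were evoked by steps from −80 to −10 mV before, during and after washout of 100 μM test compound. Inhibition was derived from peak INa, reported as mean ± SEM of n = 3 cells.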
# [5] = test system: WT neonatal cardiac myocytes; experiment: Patch-clamp INa in WT neonatal cardiac myocytes; assay type: cell-based; details: Mus musculus, read-out: inhibition of INa
# Summary of the method: (§2)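 Neonatal cardiac myocytes came from wild-type and sigma-1 receptor knock-out mice. INa was evoked by steps from −80 to −10 mV and recorded in the absence of, during and after washout of 100 μM test compound.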
# [6] = test system: KO myocytes; experiment: Patch-clamp INa in sigma-1 receptor KO neonatal cardiac myocytes; assay type: cell-based, mouse; details: 100 μM, n = 7
# Summary of the method: as §2
# [7] = test system: human cardiac Na+ channel hNav1.5; experiment: Patch-clamp INa in COS-7 cells transiently transfected with hNav1.5; assay type: cell-based; details: 100 μM, n = 3
# Summary of the method: as §1
# [8] = target: T1, sigma-1 receptor; experiment: Protection of [125I]IAF photolabeling of sigma-1 receptor in rat liver membranes; assay type: binding; details: for protection of [125I]IAF photolabeling of the sigma-1 receptor: 1 nM [125I]IAF
# [9] = target: T2, sigma-1 receptor (Homo sapiens, UniProt Q99720); experiment: Competition binding against
# [10] = target: T3, sigma-2 receptor (Homo sapiens, UniProt Q5BJF2); experiment: Sigma-2 receptor binding
# [11] = target: T4, sigma-2 receptor (Rattus norvegicus, UniProt Q5U3Y7); experiment: Protection of [125I]IAF photolabeling of sigma-2 receptor in rat liver membranes; assay type: binding; details: for protection of [125I]IAF sigma-2 receptor photolabeling: 1 nM [125I]IAF
# T4 sequence (Q5U3Y7 1-176): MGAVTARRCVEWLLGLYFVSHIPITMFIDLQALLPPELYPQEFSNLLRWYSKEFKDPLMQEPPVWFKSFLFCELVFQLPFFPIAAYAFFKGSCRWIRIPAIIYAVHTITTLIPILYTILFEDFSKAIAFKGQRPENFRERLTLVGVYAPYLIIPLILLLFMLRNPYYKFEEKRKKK
# [12] = target: T2, sigma-1 receptor; details: read-out: sigma-1 Kd; cited from earlier work
# [13] = target: T3, sigma-2 receptor; details: read-out: sigma-2 Kd; cited from earlier work
# T1 sequence (Q9R0C9 whole entry): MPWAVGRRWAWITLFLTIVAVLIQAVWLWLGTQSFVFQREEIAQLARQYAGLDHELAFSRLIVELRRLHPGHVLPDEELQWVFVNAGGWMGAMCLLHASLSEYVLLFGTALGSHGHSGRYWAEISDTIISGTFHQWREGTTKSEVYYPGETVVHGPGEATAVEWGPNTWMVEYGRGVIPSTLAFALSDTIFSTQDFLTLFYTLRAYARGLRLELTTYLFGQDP
# T3 sequence (Q5BJF2 whole entry, species assumed): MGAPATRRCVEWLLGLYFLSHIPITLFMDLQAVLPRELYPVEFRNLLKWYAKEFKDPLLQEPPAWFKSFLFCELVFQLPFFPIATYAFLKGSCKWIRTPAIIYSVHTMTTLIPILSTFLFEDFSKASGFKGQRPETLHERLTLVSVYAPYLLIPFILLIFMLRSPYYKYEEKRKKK
# T2 sequence (Q99720 whole entry, species assumed): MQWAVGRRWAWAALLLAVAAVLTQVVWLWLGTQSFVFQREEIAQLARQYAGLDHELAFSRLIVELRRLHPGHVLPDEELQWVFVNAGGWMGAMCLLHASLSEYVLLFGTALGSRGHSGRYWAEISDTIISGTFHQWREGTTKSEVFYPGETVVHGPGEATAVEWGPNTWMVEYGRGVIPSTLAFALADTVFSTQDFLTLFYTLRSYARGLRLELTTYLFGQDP
smiles,measurement,setting,value
"CN[C@@H](C)Cc1ccccc1 [methamphetamine, reference compound]",hypermobility in open-field assay (in words),"[1]; 3 mg/kg, ip, n = 6",induced hypermobility
same,hypermobility in open-field assay (in words),[2],induced hypermobility
"CN(C)CCc1c[nH]c2ccccc12 [DMT, N,N-dimethyltryptamine]",protection of [125I]-IACoc photolabeling of the 26-kD sigma-1 receptor,[3]; 50 μM,61%
same,protection of [125I]-IACoc photolabeling of the 26-kD sigma-1 receptor,[3]; 100 μM,~100%
same,distance traveled in open-field assay (hypermobility),"[1]; 2 mg/kg ip, 2 hours after pargyline (75 mg/kg, ip), n = 12",7025 ± 524.1 cm
same,inhibition of INa,[4],62 ± 3%
same,inhibition at 100 µM,[5],29 ± 3%
same,reduction of INa,[6],7 ± 2%
same,inhibition of INa,[7],22 ± 4%
same,protection of [125I]IAF photolabeling of the sigma-1 receptor,[8]; 10 μM,31%
same,protection of [125I]IAF photolabeling of the sigma-1 receptor,[8]; 50 μM,43%
same,protection of [125I]IAF photolabeling of the sigma-1 receptor,[8]; 100 μM,69%
NCCc1c[nH]c2ccccc12 [tryptamine],protection against sigma-1 receptor [125I]-IACoc photolabeling (in words),[3],protected minimally
same,Kd,[9],431 µM
same,Kd,[10],4.91 µM
same,protection of [125I]IAF sigma-2 receptor photolabeling,[11]; 10 μM,47%
same,protection of [125I]IAF sigma-2 receptor photolabeling,[11]; 50 μM,78%
same,protection of [125I]IAF sigma-2 receptor photolabeling,[11]; 100 μM,79%
"COC(=O)C1C(OC(=O)c2ccc(N=[N+]=[N-])c(I)c2)CC2CCC1N2C (stereo not shown) [[^125I]-IACoc, 3-[^125I]iodo-4-azidococaine]",Kd,[12],0.000126 µM
CNCCc1ccc(O)cc1 [N-methyltyramine],Kd,[10]; read-out: sigma-2 receptor Kd,6.61 µM
"O=C(CCCN1CCC(O)(c2ccc(Cl)cc2)CC1)c1ccc(F)cc1 [haloperidol, reference compound]",protection of sigma-2 receptor photolabeling (in words),"[11]; 10 μM, [125I]IAF",protected
NCCc1ccc(O)cc1 [tyramine],Kd,[9],> 30000 µM
NCCc1ccccc1 [phenethylamine],Kd,[9],97.4 µM
same,Kd,[10],7.31 µM
"CC1CN(CCCc2ccc(N=[N+]=[N-])c(I)c2)CC(C)O1 (stereo not shown) [[^125I]IAF, 1-N-(2′,6′-dimethyl-morpholino)-3-(4-azido-3-[^125I]iodo-phenyl) propane]",Kd,[12],0.194 µM
same,Kd,[13],2.78 µM
"CC(C)=CCN1CC[C@]2(C)c3cc(O)ccc3C[C@H]1[C@H]2C [(+)-pentazocine, reference compound]",protection of sigma-1 receptor photolabeling (in words),"[8]; 10 μM, [125I]-IACoc or [125I]IAF",protected
CNCCc1c[nH]c2ccccc12 [N-methyltryptamine],protection against sigma-1 receptor [125I]-IACoc photolabeling (in words),[3],protected minimally
